Data set [1] has as its system Mus musculus. As to the kind of experiment: Anticonvulsant activity in Wister albino mouse assessed as protection against subcutaneous metrazole-induced seizures at 100 mg/kg, ip administered 30 mins before metrazole challenge measured after 30 mins. It counts as functional. The note with it: route intraperitoneal. The method, boiled down: (§1)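 Wistar albino mice, either sex, 25–30 g, 3 months old, in groups of six. Compounds in DMSO were given ip at 30, 100 or 300 mg/kg; vehicle-only controls. After 30 min, metrazole 100 mg/kg in DMSO was injected sc at the posterior midline. Protection meant absence of any clonic spasm lasting ≥5 s; scored as protected/tested.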

For data set [2], the system named is Mus musculus. Put plainly: Anticonvulsant activity in Wister albino mouse assessed as protection against subcutaneous metrazole-induced seizures at 300 mg/kg, ip administered 30 mins before metrazole challenge measured after 30 mins. Type of data set: functional. In short, it runs like this:
as §1

In data set [3] the test system is Mus musculus. As to the kind of experiment: Anticonvulsant activity in Wister albino mouse assessed as protection against subcutaneous metrazole-induced seizures at 30 mg/kg, ip administered 30 mins before metrazole challenge measured after 30 mins. It counts as functional. In short, it runs like this:
as §1

Data set [4] deals with Mus musculus. As to the kind of experiment: Anticonvulsant activity in Wister albino mouse assessed as protection against maximal electroshock-induced seizures at 300 mg/kg, ip administered 30 mins before metrazole challenge measured after 30 mins. It counts as functional. The note with it: route intraperitoneal.
Data set [5] concerns Mus musculus. As to the kind of experiment: Anticonvulsant activity in Wister albino mouse assessed as protection against maximal electroshock-induced seizures at 100 mg/kg, ip administered 30 mins before metrazole challenge measured after 30 mins. It counts as functional. As to conditions: route intraperitoneal. In general terms: Protection in the maximal electroshock model is a classic sign of anticonvulsant action.

The subject of data set [6] is Micrococcus luteus. As to the kind of experiment: Antibacterial activity against Micrococcus luteus ATCC 21881 at 1 mg/mL after 24 hrs by agar diffusion method. It counts as functional. As to conditions: ATCC 21881, 24 h, read-out: Diameter of inhibition zone. The method, boiled down: (§2)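 Agar disc diffusion: 5 mm sterile paper discs soaked in 1 mg/mL test solution in DMSO were placed on agar seeded with the organism, in triplicate, with a DMSO-only control. Bacterial plates were incubated at 37 °C for 24 h and fungal plates for 7 days. Read-out was the average inhibition-zone diameter in mm. Fungi were clinical isolates.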

Data set [7] concerns Pseudomonas aeruginosa. Put plainly: Antibacterial activity against Pseudomonas aeruginosa ATCC 27853 after 24 to 48 hrs by twofold serial dilution method. Type of data set: functional. In short, it runs like this:
(§3)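 Broth microdilution in Müller–Hinton broth. DMSO stocks at 800 were diluted twofold from 400 down to 6.25. Wells received 10^6 CFU/mL bacterial suspension and were incubated at 36 °C for 24–48 h, with controls. MIC was read per well. Duplicate assays; run only for compounds giving inhibition zones ≥14 mm.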

For data set [8], the system named is Escherichia coli. As to the kind of experiment: Antibacterial activity against Escherichia coli ATCC 25922 after 24 to 48 hrs by twofold serial dilution method. It counts as functional. In short, it runs like this: as §3
Data set [9] deals with Pseudomonas aeruginosa. As to the kind of experiment: Antibacterial activity against Pseudomonas aeruginosa ATCC 27853 at 1 mg/mL after 24 hrs by agar diffusion method. Type of data set: functional. The note with it: ATCC 27853, 24 h, read-out: Diameter of inhibition zone. The method, boiled down:
as §2
(In general: Agar diffusion results depend on both activity and mobility in agar.)

The subject of data set [10] is Klebsiella pneumoniae. Put plainly: Antibacterial activity against Klebsiella pneumoniae isolate at 1 mg/mL after 24 hrs by agar diffusion method. It counts as functional. As to conditions: read-out: Diameter of inhibition zone. The method, boiled down:
as §2

In another data set the test system is Candida tropicalis. Put plainly: Antifungal activity against Candida tropicalis isolate after 72 hrs by twofold serial dilution method. It counts as functional, organism-based.
Data set [11] has as its system Micrococcus luteus. As to the kind of experiment: Antibacterial activity against Micrococcus luteus ATCC 21881 after 24 to 48 hrs by twofold serial dilution method. Type of data set: functional. In short, it runs like this:
as §3

For data set [12], the system named is Escherichia coli. As to the kind of experiment: Antibacterial activity against Escherichia coli ATCC 25922 at 1 mg/mL after 24 hrs by agar diffusion method. Type of data set: functional. The note with it: ATCC 25922, 24 h, read-out: Diameter of inhibition zone. The method, boiled down:
as §2

In data set [13] the test system is Klebsiella pneumoniae. Put plainly: Antibacterial activity against Klebsiella pneumoniae isolate after 24 to 48 hrs by twofold serial dilution method. Type of data set: functional. The method, boiled down:
as §3

Data set [14] relates to Staphylococcus aureus. Put plainly: Antibacterial activity against Staphylococcus aureus ATCC 6538 after 24 to 48 hrs by twofold serial dilution method. Type of data set: functional. The method, boiled down: as §3
A further data set concerns Aspergillus niger. Put plainly: Antifungal activity against Aspergillus niger isolate after 72 hrs by twofold serial dilution method. Type of data set: functional, organism-based.
For data set [15], the system named is Bacillus subtilis. Put plainly: Antibacterial activity against Bacillus subtilis NRRL B-14819 after 24 to 48 hrs by twofold serial dilution method. It counts as functional. In short, it runs like this: as §3
Data set [16] has as its system Candida albicans. Put plainly: Antifungal activity against Candida albicans isolate at 1 mg/mL after 7 days by twofold serial dilution method. It counts as functional. As to conditions: 168 h, read-out: Diameter of inhibition zone.
For data set [17], the system named is Bacillus subtilis. As to the kind of experiment: Antibacterial activity against Bacillus subtilis NRRL B-14819 at 1 mg/mL after 24 hrs by agar diffusion method. It counts as functional. As to conditions: read-out: Diameter of inhibition zone. In short, it runs like this: as §2
In data set [18] the test system is Aspergillus fumigatus. Put plainly: Antifungal activity against Aspergillus fumigatus isolate at 1 mg/mL after 7 days by agar diffusion method. Type of data set: functional. As to conditions: 168 h, read-out: Diameter of inhibition zone. In short, it runs like this: as §2
In another data set the test system is Pichia kudriavzevii. As to the kind of experiment: Antifungal activity against Candida krusei isolate after 72 hrs by twofold serial dilution method. It counts as functional, organism-based.
The subject of data set [19] is Staphylococcus aureus. As to the kind of experiment: Antibacterial activity against Staphylococcus aureus ATCC 6538 at 1 mg/mL after 24 hrs by agar diffusion method. Type of data set: functional. The note with it: ATCC 6538, 24 h, read-out: Diameter of inhibition zone. The method, boiled down: as §2
A further data set relates to Trichophyton rubrum. As to the kind of experiment: Antifungal activity against Trichophyton rubrum isolate after 72 hrs by twofold serial dilution method. Type of data set: functional, organism-based.
Data set [20] relates to Candida albicans. Put plainly: Antifungal activity against Candida albicans isolate after 72 hrs by twofold serial dilution method. Type of data set: functional.
The test system of data set [21] is Aspergillus fumigatus. Put plainly: Antifungal activity against Aspergillus fumigatus isolate after 72 hrs by twofold serial dilution method. Type of data set: functional.
Data set [22] concerns Mus musculus. As to the kind of experiment: Toxicity in Wister albino mouse assessed as death following tonic extension at 100 mg/kg, ip. It counts as organism-based. Further details: dose 100 mg/kg, route intraperitoneal. The note with it: in vivo. The method, boiled down: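 Wistar albino mice of either sex (25–30 g, 3 months), six per group. Compound was dissolved in DMSO and given ip 30 min before the maximal electroshock test, with solvent-only controls. Corneas received 0.5% xylocaine; 6 Hz, 0.2-ms pulses were given for 3 s at 6–64 mA. Animals were observed 30 min after dosing, and deaths following tonic extension were recorded.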

≈ marks a conversion by molar mass, not a printed value. Calls of active or inactive are those of the source. A value given as a limit tells only on which side of the number the result lay.

Take `O=C(Cn1nnnc1Cc1ccccc1)c1ccc(Cl)cc1`: the Activity in the data set with Mus musculus [1] was 50%; with Mus musculus [2], 0%; in the data set with Mus musculus [3], 0%; in the data set on Mus musculus [4], 0%; with Mus musculus [5], 50%.

The zone of inhibition is the extent of the growth-free halo in a diffusion test. Usually MIC stands for the smallest concentration in the dilution series that meets the test's criterion for growth inhibition. High values mean weaker potency, low ones greater potency. As for `O=C(COC(Cn1nnc(-c2ccccc2)n1)c1ccc(Cl)cc1)NNC(=S)Nc1ccccc1` (stereo unspecified), the zone of inhibition at 1000 µg/mL with Micrococcus luteus [6], with Pseudomonas aeruginosa [9], in the data set with Klebsiella pneumoniae [10], in the data set on Escherichia coli [12], with Candida albicans [16] and in the data set on Bacillus subtilis [17] was no less than 14 mm each time. The zone of inhibition at 1000 µg/mL with Aspergillus fumigatus [18] and in the data set on Staphylococcus aureus [19] was no less than 14 mm in each case. In addition, the Activity in the data set with Mus musculus [1] was found to be 80%; in the data set on Mus musculus [2] it was 0%; in the data set with Mus musculus [3] it was 0%; with Mus musculus [5], 67%. Moreover, the MIC is no less than 200 µg/mL against Pseudomonas aeruginosa [7]; no less than 200 µg/mL in the data set on Escherichia coli [8]; no less than 200 µg/mL in the data set with Micrococcus luteus [11]; no less than 200 µg/mL with Klebsiella pneumoniae [13]; 50 µg/mL (≈ 98.4 µM) against Staphylococcus aureus [14]; 100 µg/mL (≈ 197 µM) in the data set with Bacillus subtilis [15]. Also, the outcome in the data set with Candida tropicalis, in the data set on Aspergillus niger, with Pichia kudriavzevii and in the data set with Trichophyton rubrum was inactive.

For `Cc1cc(C)n(C(=O)COC(Cn2nnnc2Cc2ccccc2)c2ccc(Cl)cc2)n1` (stereo unspecified), the zone of inhibition at 1000 µg/mL in the data set with Micrococcus luteus [6], in the data set on Pseudomonas aeruginosa [9], with Klebsiella pneumoniae [10], in the data set on Escherichia coli [12], in the data set on Candida albicans [16] and with Bacillus subtilis [17] was no less than 14 mm in each case. The zone of inhibition at 1000 µg/mL in the data set on Aspergillus fumigatus [18] and with Staphylococcus aureus [19] was no less than 14 mm throughout. Further, the Activity with Mus musculus [1] and with Mus musculus [5] was 0% each time. In addition, the MIC in the data set on Pseudomonas aeruginosa [7] is no less than 200 µg/mL; in the data set on Candida albicans [20], 100 µg/mL (≈ 222 µM); against Escherichia coli [8], 100 µg/mL (≈ 222 µM); in the data set with Aspergillus fumigatus [21] it was no less than 200 µg/mL; in the data set on Micrococcus luteus [11] it was 50 µg/mL (≈ 111 µM); against Klebsiella pneumoniae [13], no less than 200 µg/mL. Besides, the MIC was 25 µg/mL (≈ 55.4 µM) against Staphylococcus aureus [14] and 50 µg/mL (≈ 111 µM) against Bacillus subtilis [15]. Moreover, the outcome in the data set on Candida tropicalis, in the data set on Aspergillus niger, with Pichia kudriavzevii and in the data set on Trichophyton rubrum was inactive.

In the case of `O=C(Cn1nnc(-c2ccccc2)n1)c1ccc(Cl)cc1`, the Activity result in the data set on Mus musculus [22] is “Toxic”; in the data set with Mus musculus [1], 0%; in the data set with Mus musculus [5], 0%.

Take `OC(Cn1nnnc1Cc1ccccc1)c1ccc(Cl)cc1` (stereo unspecified): the Activity in the data set on Mus musculus [1] is 100%; in the data set with Mus musculus [2] it was 50%; with Mus musculus [3] it was 0%; in the data set on Mus musculus [5] it was 67%.

The record behind these values is ChEMBL document CHEMBL1152796, “Azole antimicrobial pharmacophore-based tetrazoles: synthesis and biological evaluation as potential antimicrobial and anticonvulsant agents” (Bioorg Med Chem, 2009).
